From ChEMBL document CHEMBL1135243, “Evaluation of morphogenic regulatory activity of farnesoic acid and its derivatives against Candida albicans dimorphism” (Bioorg Med Chem Lett, 2002)
In brackets after ≈: the same amount, converted by molar mass.

Key:
Candida albicans [1] = assay: In vitro inhibition of yeast cell growth of candida albicans at a concentration of 100 ug/mL; format: functional
Candida albicans [2] = assay: In vitro inhibition of yeast-to-hypha transition in candida albicans; format: functional, organism-based
Candida albicans [3] = assay: In vitro inhibition of yeast-to-hypha transition in candida albicans; No inhibition; format: functional, organism-based
Candida albicans [4] = assay: In vitro inhibition of yeast cell growth of candida albicans; No inhibition; format: functional, organism-based
Candida albicans [5] = assay: In vitro inhibition of yeast cell growth of candida albicans; format: functional, organism-based
Candida albicans [6] = assay: In vitro inhibition of yeast-to-hypha transition in candida albicans at a concentration of 100 ug/mL; format: functional
In short: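 C. albicans ATCC 10231 grown 48 h at 30 °C in YPD, washed twice in sterile water. DMSO stocks diluted in glucose salts (GS) medium, final DMSO below 0.5%. Cells at 10^5 cells/mL in GS with compound, 4 h at 37 °C. Yeast vs hypha (germ tube) percentages counted microscopically on 200 cells from triplicate dishes, relative to 0.5% DMSO control. Highest concentration tested.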

CC(C)=CCC/C(C)=C/CC/C(C)=C/CO [FARNESOL]
inhibition at 100 µg/mL (Candida albicans [1]): 35% | IC50 (Candida albicans [2]): 2.82 µg/mL (≈ 12.7 µM)

CC(C)=CCC/C(C)=C/CC/C(C)=C/C(=O)OCc1ccccc1
IC50 (Candida albicans [3]): > 100 µg/mL | IC50 (Candida albicans [4]): > 100 µg/mL

CC(C)=CCC/C(C)=C/CC/C(C)=C/C(=O)OC/C=C/c1ccccc1
IC50 (Candida albicans [3]): > 100 µg/mL | IC50 (Candida albicans [4]): > 100 µg/mL

CC(C)=CCC/C(C)=C/CC/C(C)=C/C(N)=O
IC50 (Candida albicans [2]): 20.7 µg/mL (≈ 88 µM) | IC50 (Candida albicans [5]): 26.3 µg/mL (≈ 112 µM)

C=CCOC(=O)/C=C(\C)CC/C=C(\C)CCC=C(C)C
IC50 (Candida albicans [3]): > 100 µg/mL | IC50 (Candida albicans [4]): > 100 µg/mL

CC(C)=CCC/C(C)=C/CC/C(C)=C/C(=O)N1CCOCC1
IC50 (Candida albicans [2]): 41 µg/mL (≈ 134 µM) | IC50 (Candida albicans [5]): 87.5 µg/mL (≈ 286 µM)

CNC(=O)/C=C(\C)CC/C=C(\C)CCC=C(C)C
IC50 (Candida albicans [3]): > 100 µg/mL | IC50 (Candida albicans [4]): > 100 µg/mL

COC(=O)/C=C(\C)CC/C=C(\C)CCC=C(C)C
IC50 (Candida albicans [3]): > 100 µg/mL | IC50 (Candida albicans [4]): > 100 µg/mL

CC(C)=CCC/C(C)=C/CC/C(C)=C/C(=O)N(C)C
IC50 (Candida albicans [2]): 16.9 µg/mL (≈ 64.3 µM) | IC50 (Candida albicans [5]): 43.7 µg/mL (≈ 166 µM)

C=CCNC(=O)/C=C(\C)CC/C=C(\C)CCC=C(C)C
IC50 (Candida albicans [3]): > 100 µg/mL | IC50 (Candida albicans [4]): > 100 µg/mL

CC(C)=CCC/C(C)=C/CC/C(C)=C/CC/C(C)=C/C(=O)O [GERANYLGERANOIC ACID]
IC50 (Candida albicans [3]): > 100 µg/mL | IC50 (Candida albicans [4]): > 100 µg/mL

CC(C)=CCC/C(C)=C/CC/C(C)=C/COC(=O)/C=C(\C)CC/C=C(\C)CCC=C(C)C
IC50 (Candida albicans [3]): > 100 µg/mL | IC50 (Candida albicans [4]): > 100 µg/mL

CC(C)=CCC/C(C)=C/CC/C(C)=C/C(=O)OCC=C(C)C
IC50 (Candida albicans [3]): > 100 µg/mL | IC50 (Candida albicans [4]): > 100 µg/mL

CC(C)=CCC/C(C)=C/C(=O)O
IC50 (Candida albicans [3]): > 100 µg/mL | inhibition at 100 µg/mL (Candida albicans [1]): 57%

CC(C)=CCC/C(C)=C/CC/C(C)=C/C(=O)O
IC50 (Candida albicans [2]): 4.56 µg/mL (≈ 19.3 µM) | IC50 (Candida albicans [4]): > 100 µg/mL

CC(C)=CCC/C(C)=C/CC/C(C)=C/C(=O)OC/C=C(\C)CCC=C(C)C
IC50 (Candida albicans [3]): > 100 µg/mL | IC50 (Candida albicans [4]): > 100 µg/mL

CC(C)=CCC/C(C)=C/CC/C(C)=C\C(=O)O
inhibition at 100 µg/mL (Candida albicans [6]): 18% | IC50 (Candida albicans [4]): > 100 µg/mL
